Data from article PMC11235002 (BMJ Oncology, 2024).
Entries after “also recorded” stand apart in the source; their conditions may differ.

Assays:
[1] = system: syngeneic mouse models; settings: multiple syngeneic mouse models; cited from earlier work
[2] = INCB001158 plasma pharmacokinetics; format: in vivo, human; settings: for Cmax: Cmax (mean±SD); for half-life: t1/2 (mean±SD)
[3] = system: urea cycle; assay: Urea cycle inhibition monitored via orotic acid levels; format: in vivo, human
[4] = system: patients with advanced or metastatic solid tumours; assay: Safety: treatment-emergent adverse events; format: in vivo, human
How it was run: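 Safety covered monotherapy Parts 1a/2, with oral tablet or capsule dosing twice daily on days 1–28 of 28-day cycles. TEAEs were graded by CTCAE v4.03, which counts malignant progression as an AE. Laboratory values, vital signs and physical examinations were also monitored. The safety population was all patients receiving ≥1 dose. DLTs were defined as grade 3–4 toxicities, urea cycle inhibition, or AUC0–12h >100 µg.h/mL.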

[5] = system: plasma arginine; assay: Pharmacodynamics: plasma arginine concentration by LC-MS/MS; format: in vivo, human; settings: monotherapy / INCB001158 overall
[6] = human, plasma, oral, 50 mg, Part 1a C1D1 single dose 50 mg (n=8)
[7] = human, plasma, oral, 75 mg, Part 1a C1D1 single dose 75 mg (n=7)

## C[C@H](N)C(=O)N1C[C@H](CCCB(O)O)[C@](N)(C(=O)O)C1 [INCB001158]
[1]
  tumour growth: reduced tumour growth
[2]; after multiple oral administrations, 50 mg to 150 mg two times per day
  dose proportionality of plasma exposure (Cmax, AUC): increased approximately dose proportionally
[2]; human, plasma, oral, 50 mg
  AUC(0-inf): 8860 ± 3810 ng·h/mL
[2]; [6]
  Cmax: 795 ± 259 ng/mL
  half-life: 5.5 ± 1.4 h
[2]; [7]
  Cmax: 1350 ± 379 ng/mL
  half-life: 5.3 ± 1 h
[2]; monotherapy, from predose PK samples
  time to steady state: < 1 week
[3]; 150 mg two times per day, highest dose level tested, no symptomatic nor clinically significant urea cycle inhibition
  orotic acid levels: apparent increase in orotic acid levels
[3]; monotherapy, all asymptomatic
  patients with urinary orotic acid levels >10× the upper limit of normal: four
[4]; monotherapy
  TEAEs leading to dose reduction: no TEAE led to dose reduction
  recommended phase 2 dose (RP2D): 100 mg two times per day
  serious TEAE abdominal pain: 5.6%
  serious TEAE back pain: 2.8%
  serious TEAE cellulitis: 2.8%
  serious TEAE malignant neoplasm progression: 4.7%
  serious TEAE small-intestinal obstruction: 2.8%
[4]; monotherapy 50 mg bid (n=8)
  ALT increased, any-grade TEAE: 0 n (%)
  AST increased, any-grade TEAE: 1 (12.5) n (%)
  Abdominal pain, any-grade TEAE: 2 (25.0) n (%)
  Abdominal pain, grade ≥3 TEAE: 1 (12.5) n (%)
  Anaemia, any-grade TEAE: 3 (37.5) n (%)
  Anaemia, grade ≥3 TEAE: 1 (12.5) n (%)
  Any TEAE: 7 (87.5) n (%)
  Any grade ≥3 TEAE: 6 (75.0) n (%)
  Any irTEAE: 0 n (%)
  Colitis, irTEAE: 0 n (%)
  Constipation, any-grade TEAE: 2 (25.0) n (%)
  Decreased appetite, any-grade TEAE: 0 n (%)
  Diarrhoea, any-grade TEAE: 0 n (%)
  Fatigue, any-grade TEAE: 1 (12.5) n (%)
  Fatigue, grade ≥3 TEAE: 0 n (%)
  Hypoalbuminaemia, any-grade TEAE: 0 n (%)
  Hyponatraemia, any-grade TEAE: 0 n (%)
  Hyponatraemia, grade ≥3 TEAE: 0 n (%)
  Malignant neoplasm progression, grade ≥3 TEAE: 0 n (%)
  Nausea, any-grade TEAE: 2 (25.0) n (%)
  Oedema peripheral, any-grade TEAE: 2 (25.0) n (%)
  Vomiting, any-grade TEAE: 2 (25.0) n (%)
[4]; monotherapy 75 mg bid (n=7)
  ALT increased, any-grade TEAE: 0 n (%)
  AST increased, any-grade TEAE: 0 n (%)
  Abdominal pain, any-grade TEAE: 0 n (%)
  Abdominal pain, grade ≥3 TEAE: 0 n (%)
  Anaemia, any-grade TEAE: 3 (42.9) n (%)
  Anaemia, grade ≥3 TEAE: 1 (14.3) n (%)
  Any TEAE: 7 (100.0) n (%)
  Any grade ≥3 TEAE: 2 (28.6) n (%)
  Any irTEAE: 0 n (%)
  Colitis, irTEAE: 0 n (%)
  Constipation, any-grade TEAE: 1 (14.3) n (%)
  Decreased appetite, any-grade TEAE: 2 (28.6) n (%)
  Diarrhoea, any-grade TEAE: 0 n (%)
  Fatigue, any-grade TEAE: 3 (42.9) n (%)
  Fatigue, grade ≥3 TEAE: 0 n (%)
  Hypoalbuminaemia, any-grade TEAE: 0 n (%)
  Hyponatraemia, any-grade TEAE: 1 (14.3) n (%)
  Hyponatraemia, grade ≥3 TEAE: 0 n (%)
  Malignant neoplasm progression, grade ≥3 TEAE: 0 n (%)
  Nausea, any-grade TEAE: 3 (42.9) n (%)
  Oedema peripheral, any-grade TEAE: 0 n (%)
  Vomiting, any-grade TEAE: 3 (42.9) n (%)
[4]; monotherapy 100 mg bid (n=85)
  ALT increased, any-grade TEAE: 4 (4.7) n (%)
  AST increased, any-grade TEAE: 8 (9.4) n (%)
  Abdominal pain, any-grade TEAE: 15 (17.6) n (%)
  Abdominal pain, grade ≥3 TEAE: 5 (5.9) n (%)
  Anaemia, any-grade TEAE: 11 (12.9) n (%)
  Anaemia, grade ≥3 TEAE: 4 (4.7) n (%)
  Any TEAE: 81 (95.3) n (%)
  Any grade ≥3 TEAE: 40 (47.1) n (%)
  Any irTEAE: 1 (1.2) n (%)
  Constipation, any-grade TEAE: 18 (21.2) n (%)
  Decreased appetite, any-grade TEAE: 17 (20.0) n (%)
  Diarrhoea, any-grade TEAE: 5 (5.9) n (%)
  Fatigue, any-grade TEAE: 23 (27.1) n (%)
  Fatigue, grade ≥3 TEAE: 6 (7.1) n (%)
  Hypoalbuminaemia, any-grade TEAE: 6 (7.1) n (%)
  Hyponatraemia, any-grade TEAE: 5 (5.9) n (%)
  Hyponatraemia, grade ≥3 TEAE: 2 (2.4) n (%)
  Malignant neoplasm progression, grade ≥3 TEAE: 5 (5.9) n (%)
  Nausea, any-grade TEAE: 18 (21.2) n (%)
  Oedema peripheral, any-grade TEAE: 13 (15.3) n (%)
  Vomiting, any-grade TEAE: 9 (10.6) n (%)
[4]; monotherapy 100 mg bid (n=85), related to INCB001158 treatment
  Colitis, irTEAE: 1 (1.2)¶ n (%)
[4]; monotherapy 150 mg bid (n=7)
  ALT increased, any-grade TEAE: 1 (14.3) n (%)
  AST increased, any-grade TEAE: 1 (14.3) n (%)
  Abdominal pain, any-grade TEAE: 1 (14.3) n (%)
  Abdominal pain, grade ≥3 TEAE: 0 n (%)
  Anaemia, any-grade TEAE: 0 n (%)
  Anaemia, grade ≥3 TEAE: 0 n (%)
  Any TEAE: 7 (100.0) n (%)
  Any grade ≥3 TEAE: 1 (14.3) n (%)
  Any irTEAE: 0 n (%)
  Colitis, irTEAE: 0 n (%)
  Constipation, any-grade TEAE: 2 (28.6) n (%)
  Decreased appetite, any-grade TEAE: 2 (28.6) n (%)
  Diarrhoea, any-grade TEAE: 1 (14.3) n (%)
  Fatigue, any-grade TEAE: 3 (42.9) n (%)
  Fatigue, grade ≥3 TEAE: 0 n (%)
  Hypoalbuminaemia, any-grade TEAE: 1 (14.3) n (%)
  Hyponatraemia, any-grade TEAE: 1 (14.3) n (%)
  Hyponatraemia, grade ≥3 TEAE: 1 (14.3) n (%)
  Malignant neoplasm progression, grade ≥3 TEAE: 0 n (%)
  Nausea, any-grade TEAE: 1 (14.3) n (%)
  Oedema peripheral, any-grade TEAE: 1 (14.3) n (%)
  Vomiting, any-grade TEAE: 0 n (%)
[4]; monotherapy 150 mg two times per day, one DLT
  DLT: treatment-related grade 2 malaise
[4]; monotherapy (8 patients)
  TEAEs leading to INCB001158 discontinuation: 7.5%
[4]; monotherapy (10 patients), none considered related to INCB001158
  fatal TEAEs: 9.3%
[4]; monotherapy (33 patients)
  TEAEs leading to INCB001158 dose interruption: 30.8%
[4]; monotherapy (36 patients)
  Serious TEAEs: 33.6%
[4]; monotherapy (N=107)
  patients with grade ≥3 TEAEs: 45.8%
[4]; monotherapy (n=10/107)
  INCB001158-related fatigue: 9.3%
  INCB001158-related nausea: 9.3%
[4]; monotherapy Parts 1a/2
  TEAEs grade 1/2 in severity: 54.2%
[4]; monotherapy Total (N=107)
  ALT increased, any-grade TEAE: 5 (4.7) n (%)
  AST increased, any-grade TEAE: 10 (9.3) n (%)
  Abdominal pain, any-grade TEAE: 18 (16.8) n (%)
  Abdominal pain, grade ≥3 TEAE: 6 (5.6) n (%)
  Anaemia, any-grade TEAE: 17 (15.9) n (%)
  Anaemia, grade ≥3 TEAE: 6 (5.6) n (%)
  Any TEAE: 102 (95.3) n (%)
  Any grade ≥3 TEAE: 49 (45.8) n (%)
  Any irTEAE: 1 (0.9) n (%)
  Colitis, irTEAE: 1 (0.9) n (%)
  Constipation, any-grade TEAE: 23 (21.5) n (%)
  Decreased appetite, any-grade TEAE: 21 (19.6) n (%)
  Diarrhoea, any-grade TEAE: 6 (5.6) n (%)
  Fatigue, any-grade TEAE: 30 (28.0) n (%)
  Fatigue, grade ≥3 TEAE: 6 (5.6) n (%)
  Hypoalbuminaemia, any-grade TEAE: 7 (6.5) n (%)
  Hyponatraemia, any-grade TEAE: 7 (6.5) n (%)
  Hyponatraemia, grade ≥3 TEAE: 3 (2.8) n (%)
  Malignant neoplasm progression, grade ≥3 TEAE: 5 (4.7) n (%)
  Nausea, any-grade TEAE: 24 (22.4) n (%)
  Oedema peripheral, any-grade TEAE: 16 (15.0) n (%)
  Vomiting, any-grade TEAE: 14 (13.1) n (%)
[4]; monotherapy and combination with pembrolizumab
  tolerability: generally well tolerated
[4]; monotherapy, safety-evaluable population
  patients with INCB001158-related TEAEs: 43 n
[4]; monotherapy, one patient, led to discontinuation
  immune-related TEAE of colitis: 0.9%
[4]; monotherapy, one patient, recovered/resolved
  serious INCB001158-related TEAE: grade 3 adrenal haemorrhage
[4]; up to 150 mg two times per day
  maximum tolerated dose: No maximum tolerated dose was reached
[5]
  plasma arginine change on treatment: dose-dependently increased; also recorded: dose-dependent increase in plasma arginine
